Structures are written as SMILES.

The data set is described as follows: Toxicity liver stage against HepG2, at 10uM. The format is cell-based. Also on record: test concentration 10 uM, cell line HepG2-A16-CD81EGFP. The following applies: human, HepG2-A16-CD81EGFP cells; read-out: INHIBITION
The method in brief:
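Uninfected HepG2-A16-CD81EGFP cells, 3 × 10^3 per well, 1536-well, plated on prespotted compound at 10 μM final, parasite-free screening media added to match infected plates; puromycin 10 μM positive, DMSO 0.5% negative; run in parallel with 48 h PbLuc assay at 37 °C, 5% CO2; viability by CellTiter-Glo luminescence, normalized to controls.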
Take `CCC(C)(C)n1nnnc1C(c1cccs1)N1CCc2ccccc21` (centres undefined): the cytotoxicity at 10 µM was 8.67%.

In the case of `CS(=O)(=O)N1CCC2(CCN(Cc3nccs3)CC2)CC1`, the cytotoxicity at 10 µM is 8.28%.

Regarding `Cc1ccc(NC(=O)c2ccc(=O)n(CC(=O)Nc3nccs3)n2)cc1`, the cytotoxicity at 10 µM turned out to be 0.592%.

As to `CS(=O)(=O)N1CC(=O)N(CCCc2ccccc2)CC(O)C1` (centres undefined), the cytotoxicity at 10 µM is -7.99%.

As for `CCOC(=O)N1[C@@H](c2ccco2)[C@@H](C(=O)NC)C[C@]12CCCCNC2=O`, the cytotoxicity at 10 µM is -4.57%.

Consider `COc1ccc(C(=O)N2CC(=O)N(CC3CC3)CC(O)C2)cc1` (centres undefined), for which the cytotoxicity at 10 µM was 4.77%.

Consider `CCOC(=O)N1CCC(OC)c2ccccc2N(CC(=O)NC)C(=O)C1` (centres undefined), for which the cytotoxicity at 10 µM was found to be 9.12%.

For the molecule `CCOC(=O)COc1nc(CC(C)C)c2c(c1C#N)CCC2`, the cytotoxicity at 10 µM is -5.72%.

In the case of `Cc1occc(=O)c1OCc1noc(C(=O)NC(C)C)n1`, the cytotoxicity at 10 µM worked out at 4.6%.

Take `O=C(Cc1ccc(F)cc1)NCC1CCN(Cc2ccsc2)CC1`: the cytotoxicity at 10 µM is -7.15%.

For the molecule `CC(O)(CCc1ccccc1)CNC(=O)c1cccs1` (centres undefined), the cytotoxicity at 10 µM is -1.44%.

Take `CCS(=O)(=O)N1CCC2(CC1)CC[C@@]1(C(=O)N(C)C)CN(C(C)=O)C[C@@H]21`: the cytotoxicity at 10 µM amounted to 6.43%.

Take `O=C(c1ccco1)N1CCO[C@@H]2CN(c3ncc(F)cn3)CC[C@@H]2C1`: the cytotoxicity at 10 µM was determined as 4.74%.

Turning to `COc1ccccc1C1SCC(=O)Nc2n[nH]cc21` (centres undefined), the cytotoxicity at 10 µM is -1.84%.

Turning to `Nc1no[n+]([O-])c1C(=O)NCc1cccnc1`, the cytotoxicity at 10 µM worked out at 5.93%.

With `Cc1ccc(C(=O)N2CCC(c3noc(-c4cccnc4)n3)CC2)cn1`, the cytotoxicity at 10 µM came out at 2.6%.

For `Cc1ncsc1-c1cc(C(=O)NCCO)ccn1`, the cytotoxicity at 10 µM was -6.58%.

For the molecule `CC(C)C(=O)N1CCC([C@@H]2C[C@H](C(F)F)n3ncnc3N2)CC1`, the cytotoxicity at 10 µM was 6.21%.

Regarding `CN(C)C(=O)CN1CCCC1c1cccc(Cc2ccccc2F)n1` (centres undefined), the cytotoxicity at 10 µM was -6.94%.

Take `CCn1ccc(C(=O)N2CCOC(c3nc(-c4cccs4)no3)C2)n1` (centres undefined): the cytotoxicity at 10 µM turned out to be 10.9%.

Consider `CC(=O)N1CCC(c2ccnc(Nc3cncnc3)n2)C1` (centres undefined), for which the cytotoxicity at 10 µM came out at 0.951%.

`O=C(Cc1ccc(-n2cnnn2)cc1)Nc1cnn(CC(F)F)c1`: the cytotoxicity at 10 µM was 1.97%.

Consider `CC(=O)Nc1nc(CNc2ccccc2CCC(F)(F)F)cs1`, for which the cytotoxicity at 10 µM was found to be 27.9%.

As for `COCCNC(=O)CN1CCN(c2nc3cc(C)ccc3o2)CC1`, the cytotoxicity at 10 µM was found to be 5.75%.

Regarding `CC1CCCCN1C(=O)CCn1cnc2sccc2c1=O` (centres undefined), the cytotoxicity at 10 µM came out at 3.63%.

Take `Cc1ccc(C(=O)NC(C)Cn2cccn2)c(=O)[nH]1` (centres undefined): the cytotoxicity at 10 µM was -2.16%.

Take `Cc1nnc(C(C)N2CCCN(Cc3noc(C4CC4)n3)CC2)o1` (centres undefined): the cytotoxicity at 10 µM is -21.2%.

With `NC(=O)c1cc(C2CC2)nc2ccc(F)cc12`, the cytotoxicity at 10 µM came to 3.87%.

Regarding `CO[C@@H]1CCN(C(=O)c2cnoc2C)[C@H]1Cc1ccccc1`, the cytotoxicity at 10 µM was -72.3%.

With `CN1CCN(c2ncnc3c2CCN(C(=O)c2cccn2C)CC3)CC1`, the cytotoxicity at 10 µM was -71%.

For `COCc1nc(NC(C)c2c(C)n[nH]c2C)c2cnn(C)c2n1` (centres undefined), the cytotoxicity at 10 µM is -13.4%.

As to `CC(C)c1nnc2sc(CC3CN(Cc4ccccc4)CCO3)nn12` (centres undefined), the cytotoxicity at 10 µM was -2.66%.

As to `CCc1cn[nH]c1C1CCN(c2cc(C)c3cccc(OC)c3n2)CC1`, the cytotoxicity at 10 µM amounted to 19%.

In the case of `Cc1n[nH]c(C)c1CCNC(=O)Nc1ccc(S(C)(=O)=O)cc1`, the cytotoxicity at 10 µM is -5.01%.

Regarding `Cc1ccc(C(C(=O)NCCN2CCC(CO)CC2)N(C)C)cc1` (centres undefined), the cytotoxicity at 10 µM was -10.2%.

Regarding `Cc1c(C(=O)N2CCN(C)[C@@H]3CS(=O)(=O)C[C@@H]32)[nH]c2ccc(F)cc12`, the cytotoxicity at 10 µM is -9.2%.

Turning to `O=C(c1ccc[nH]1)N1CCc2cc(S(=O)(=O)N3CCOCC3)ccc2C1`, the cytotoxicity at 10 µM was -3.44%.

With `Cc1cnc(C(=O)N2CCNCC2C(=O)NCc2ccncc2)cn1` (centres undefined), the cytotoxicity at 10 µM is 0.89%.

Turning to `CCNC(=O)C1CN(Cc2c(-c3cc(C)on3)nn(C)c2Cl)CCO1` (centres undefined), the cytotoxicity at 10 µM was -4.37%.

Take `COCCN1CCCC(O)(CN2CCCN(c3ncccn3)CC2)C1=O` (centres undefined): the cytotoxicity at 10 µM was -3.95%.

With `Cn1ccc2ccc(C(=O)N3CCC[C@H]3C(=O)N3CCOCC3)cc21`, the cytotoxicity at 10 µM was -0.829%.

As for `CN(C)c1ncnc2c1CCN(S(=O)(=O)c1cccc(Cl)c1Cl)C2`, the cytotoxicity at 10 µM came out at 10.4%.

Take `CCS(=O)(=O)N1CCCC(c2nccn2Cc2ccccn2)C1` (centres undefined): the cytotoxicity at 10 µM was -10.5%.

Take `CCc1c(C)nn(CC(=O)NC(C)c2n[nH]c(C)n2)c1C` (centres undefined): the cytotoxicity at 10 µM was -14.1%.

`Cc1cc(C)c2c(N3CCC(C(=O)N4CCCC4)CC3)ncnc2n1`: the cytotoxicity at 10 µM was -0.218%.

As for `O=C1Cc2cc(NC(=O)N3CCCN(Cc4cccs4)CC3)ccc2N1`, the cytotoxicity at 10 µM is 0.929%.

For the molecule `CCCc1nc(C(=O)N[C@H]2COC[C@@H]2N2CCN(C)CC2)cs1`, the cytotoxicity at 10 µM was -23.8%.

As to `CCn1cc(CN(C)S(=O)(=O)c2cnn(CC)c2C)c(C)n1`, the cytotoxicity at 10 µM stood at 3.13%.

In the case of `O=C(NCCn1ccnc1)c1ccn(-c2ccc(F)cc2)n1`, the cytotoxicity at 10 µM is -1.03%.

Consider `Cc1nn(C)c(C)c1CC(=O)N1CCc2nnc(N(C)C)cc2C1`, for which the cytotoxicity at 10 µM is -7.63%.

For the molecule `CC(C)c1cc(NC(=O)CNC2CCCN(c3cccnn3)C2)on1` (centres undefined), the cytotoxicity at 10 µM was -1.79%.

Take `O=c1[nH]c(CN(Cc2ccco2)C2CCCC2)nc2ccccc12`: the cytotoxicity at 10 µM was determined as 11.6%.

As for `CC(Nc1cccc(CN2CCOC2=O)c1)C(=O)Nc1ccccc1F` (centres undefined), the cytotoxicity at 10 µM was -5.25%.

Regarding `Cc1cnc(CN(C)C2CCN(CC(=O)N(C)c3nccs3)C2)o1` (centres undefined), the cytotoxicity at 10 µM was -4.1%.

`CC(NC(=O)N1CCC(n2cncn2)CC1)c1ccc(F)cc1F` (centres undefined): the cytotoxicity at 10 µM was -9.88%.

In the case of `CCc1nc2n(n1)CC(NCC(=O)Nc1nccs1)CC2` (centres undefined), the cytotoxicity at 10 µM is -7.13%.

On to `Cc1ccccc1CC(=O)N(C)C1CCN(c2ccccn2)CC1`, for which the cytotoxicity at 10 µM is -2.74%.

For `CCCc1noc(CN2CCCC2c2c(C)nn(C)c2OC)n1` (centres undefined), the cytotoxicity at 10 µM stood at 9.94%.

Regarding `Cc1cnn(C2CCCN(C(=O)c3cccc(Cn4ccnc4)c3)C2)c1` (centres undefined), the cytotoxicity at 10 µM is -1.03%.

As to `CC(C)c1nnc2n1CCN(C(=O)c1ccc(-n3cnnc3)cc1)C2`, the cytotoxicity at 10 µM was -11.5%.

Consider `CCCC(=O)N(CCCN1CCOCC1)c1nc2c(C)ccc(Cl)c2s1`, for which the cytotoxicity at 10 µM is -10.2%.

For `c1cnc(NC2COC3(CCN(Cc4nccs4)CC3)C2)cn1` (centres undefined), the cytotoxicity at 10 µM was -79.9%.

For `O=C(CC1CC1)N1CCn2cc(Cn3cccn3)nc2C1`, the cytotoxicity at 10 µM was -78.5%.

With `CN(C)C[C@H]1OC[C@@H]2CCN(S(=O)(=O)c3ccc(F)cc3)C[C@@H]21`, the cytotoxicity at 10 µM was -85.7%.

Take `CCc1ccc(CN2CC[C@@H]3CN(S(C)(=O)=O)CCO[C@@H]3C2)o1`: the cytotoxicity at 10 µM was -0.461%.

On to `Cc1ccc2c(n1)N(CCN(C)C)CCN(Cc1c(C)noc1C)C2`, for which the cytotoxicity at 10 µM was found to be 5.74%.

For the molecule `CNC(=O)CN1CCO[C@H]2CN(CC3CC3)C[C@H]21`, the cytotoxicity at 10 µM is 6.25%.

Consider `c1cnc(N2CCO[C@H]3CN(Cc4ccsc4)C[C@H]32)nc1`, for which the cytotoxicity at 10 µM was -82%.

Regarding `COC1[C@@H]2CC[C@H]1CN(c1nc(C)nc3ccsc13)C2` (some centres undefined), the cytotoxicity at 10 µM worked out at 18%.

Source of the values: ChEMBL document CHEMBL4513216, “Probing the Open Global Health Chemical Diversity Library for Multistage-Active Starting Points for Next-Generation Antimalarials” (ACS Infect Dis, 2020).
